Calls of active or inactive are those of the source. The calls are words filed in the database; no cut-off is given here.
System: Solanum lycopersicum
Assay: Phytotoxicity against Solanum lycopersicum (tomato) assessed as growth inhibition of root length measured 5 days post treatment
Assay type: functional, organism-based
Settings: not given
In short: (§1)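 Lettuce or tomato seeds were grown for 5 days on one filter-paper sheet in 90 mm dishes. The medium was aqueous 10^-2 M MES adjusted to pH 6.0 with NaOH. Compounds were taken from DMSO stocks and diluted into buffer (5 μL DMSO/mL), giving final levels of 1, 0.5, 0.1, 0.05 and 0.01 mM. Root length was acquired automatically. EC50 came from a constant-slope sigmoidal dose-response fit versus log concentration.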

Compound | growth inhibition (GI)
CCC(=O)ON1C(=O)COc2c(Cl)cccc21 | Active
CCC(=O)ON1C(=O)COc2ccc(F)cc21 | Active
CCC1Oc2c(Cl)cccc2N(O)C1=O (stereo not drawn) | Active
CCCC1Oc2c(Cl)cccc2N(O)C1=O (stereo not drawn) | Active
CCCC1Oc2ccc(Cl)cc2N(O)C1=O (stereo not drawn) | Active
CCCCC(=O)ON1C(=O)COc2ccc(F)cc21 | Active
O=C1C(c2ccccc2)Oc2c(Cl)cccc2N1O (stereo not drawn) | Active
O=C1C(c2ccccc2)Oc2ccc(Cl)cc2N1O (stereo not drawn) | Active
O=C1C(c2ccccc2)Oc2ccc(F)cc2N1O (stereo not drawn) | Active
CCC1Oc2ccc(Cl)cc2N(O)C1=O [6-Cl-2-Et-D-DIBOA] | Active
CCCON1C(=O)COc2ccc(Cl)cc21 [6-Cl-4-Pr-D-DIBOA] | Active
CCCCC(=O)ON1C(=O)COc2ccc(Cl)cc21 [6-Cl-4-Val-D-DIBOA] | Active
CCC1Oc2ccc(F)cc2N(O)C1=O [6-F-2-Et-D-DIBOA] | Active

Same assay, conditions: 120 h

Compound | IC50 [nM]
CCC1Oc2ccc(Cl)cc2N(O)C1=O [6-Cl-2-Et-D-DIBOA] | 2300

System: Lepidium sativum
Assay: Phytotoxicity against Lepidium sativum assessed as growth inhibition of root length at < 1 uM measured 4 days post treatment
Assay type: functional, organism-based
Settings: not given

Compound | growth inhibition (GI)
CCC(=O)ON1C(=O)COc2ccc(F)cc21 | Active
CCC1Oc2ccc(Cl)cc2N(O)C1=O [6-Cl-2-Et-D-DIBOA] | Active
CCCCC(=O)ON1C(=O)COc2ccc(Cl)cc21 [6-Cl-4-Val-D-DIBOA] | Active

System: Solanum lycopersicum
Assay: Phytotoxicity against Solanum lycopersicum (tomato) assessed as growth inhibition of root length at 1 to 5 uM measured 5 days post treatment
Assay type: functional, organism-based
Settings: not given
In short: (§2)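 Seeds germinated in Petri dishes on one filter-paper sheet, in aqueous solution buffered with 10^-2 M MES and brought to pH 6.0 with NaOH. Compounds were dissolved in DMSO, then diluted into buffer (5 μL DMSO/mL). Root length was recorded by automated image acquisition with statistical analysis.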

Compound | growth inhibition (GI)
CCCON1C(=O)COc2ccc(Cl)cc21 [6-Cl-4-Pr-D-DIBOA] | Active
CCCCC(=O)ON1C(=O)COc2ccc(Cl)cc21 [6-Cl-4-Val-D-DIBOA] | Active

System: Lepidium sativum
Assay: Phytotoxicity against Lepidium sativum assessed as growth inhibition of root length measured 4 days post treatment
Assay type: functional, organism-based
Settings: not given
In short: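 Cress bioassay run over 4 days in 90 mm Petri dishes with one filter-paper sheet. Seeds were in aqueous 10^-2 M MES buffer at pH 6.0, set with 1 M NaOH. DMSO stocks were diluted into buffer at 5 μL/mL to final concentrations of 1, 0.5, 0.1, 0.05 and 0.01 mM. Root length was recorded by an automated system. Values were fitted to a constant-slope sigmoidal curve against log concentration to obtain EC50.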

Compound | growth inhibition (GI)
CCC(=O)ON1C(=O)COc2c(Cl)cccc21 | Active
CCC(=O)ON1C(=O)COc2ccc(F)cc21 | Active
CCC1Oc2c(Cl)cccc2N(O)C1=O (stereo not drawn) | Active
CCCC1Oc2c(Cl)cccc2N(O)C1=O (stereo not drawn) | Active
CCCC1Oc2ccc(Cl)cc2N(O)C1=O (stereo not drawn) | Active
CCCCC(=O)ON1C(=O)COc2ccc(F)cc21 | Active
O=C1C(c2ccccc2)Oc2c(Cl)cccc2N1O (stereo not drawn) | Active
O=C1C(c2ccccc2)Oc2ccc(Cl)cc2N1O (stereo not drawn) | Active
O=C1C(c2ccccc2)Oc2ccc(F)cc2N1O (stereo not drawn) | Active
CCC1Oc2ccc(Cl)cc2N(O)C1=O [6-Cl-2-Et-D-DIBOA] | Active
CCCON1C(=O)COc2ccc(Cl)cc21 [6-Cl-4-Pr-D-DIBOA] | Active
CCCCC(=O)ON1C(=O)COc2ccc(Cl)cc21 [6-Cl-4-Val-D-DIBOA] | Active
CCC1Oc2ccc(F)cc2N(O)C1=O [6-F-2-Et-D-DIBOA] | Active

Same assay, conditions: 96 h

Compound | IC50 [nM]
CCC1Oc2ccc(Cl)cc2N(O)C1=O [6-Cl-2-Et-D-DIBOA] | 400
CCCON1C(=O)COc2ccc(Cl)cc21 [6-Cl-4-Pr-D-DIBOA] | 60
CCCCC(=O)ON1C(=O)COc2ccc(Cl)cc21 [6-Cl-4-Val-D-DIBOA] | 60
CCC1Oc2ccc(F)cc2N(O)C1=O [6-F-2-Et-D-DIBOA] | 1000

System: Lactuca sativa
Assay: Phytotoxicity against Lactuca sativa (lettuce) assessed as growth inhibition of root length measured 5 days post treatment
Assay type: functional, organism-based
Settings: not given
In short: as §1

Compound | growth inhibition (GI)
CCC(=O)ON1C(=O)COc2c(Cl)cccc21 | Active
CCC(=O)ON1C(=O)COc2ccc(F)cc21 | Active
CCC1Oc2c(Cl)cccc2N(O)C1=O (stereo not drawn) | Active
CCCC1Oc2c(Cl)cccc2N(O)C1=O (stereo not drawn) | Active
CCCC1Oc2ccc(Cl)cc2N(O)C1=O (stereo not drawn) | Active
CCCCC(=O)ON1C(=O)COc2ccc(F)cc21 | Active
O=C1C(c2ccccc2)Oc2c(Cl)cccc2N1O (stereo not drawn) | Active
O=C1C(c2ccccc2)Oc2ccc(Cl)cc2N1O (stereo not drawn) | Active
O=C1C(c2ccccc2)Oc2ccc(F)cc2N1O (stereo not drawn) | Active
CCC1Oc2ccc(Cl)cc2N(O)C1=O [6-Cl-2-Et-D-DIBOA] | Active
CCCON1C(=O)COc2ccc(Cl)cc21 [6-Cl-4-Pr-D-DIBOA] | Active
CCCCC(=O)ON1C(=O)COc2ccc(Cl)cc21 [6-Cl-4-Val-D-DIBOA] | Active
CCC1Oc2ccc(F)cc2N(O)C1=O [6-F-2-Et-D-DIBOA] | Active

System: Allium cepa
Assay: Phytotoxicity against Allium cepa (onion) assessed as growth inhibition of root length at 1 to 5 uM measured 7 days post treatment
Assay type: functional, organism-based
Settings: not given
In short: as §2

Compound | growth inhibition (GI)
CCCON1C(=O)COc2ccc(Cl)cc21 [6-Cl-4-Pr-D-DIBOA] | Active
CCCCC(=O)ON1C(=O)COc2ccc(Cl)cc21 [6-Cl-4-Val-D-DIBOA] | Active

System: Allium cepa
Assay: Phytotoxicity against Allium cepa (onion) assessed as growth inhibition of root length measured 7 days post treatment
Assay type: functional, organism-based
Settings: not given
In short: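 Onion seeds germinated in 90 mm Petri dishes on one filter-paper sheet, in aqueous 10^-2 M MES buffer brought to pH 6.0 with NaOH. Compounds were dissolved in DMSO and diluted into buffer (5 μL DMSO/mL) to test concentrations of 1, 0.5, 0.1, 0.05 and 0.01 mM. Root length was recorded after 7 days by automated image acquisition. EC50 was derived from a constant-slope sigmoidal fit on a log concentration scale.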

Compound | growth inhibition (GI)
CCC(=O)ON1C(=O)COc2c(Cl)cccc21 | Active
CCC(=O)ON1C(=O)COc2ccc(F)cc21 | Active
CCC1Oc2c(Cl)cccc2N(O)C1=O (stereo not drawn) | Active
CCCC1Oc2c(Cl)cccc2N(O)C1=O (stereo not drawn) | Active
CCCC1Oc2ccc(Cl)cc2N(O)C1=O (stereo not drawn) | Active
CCCCC(=O)ON1C(=O)COc2ccc(F)cc21 | Active
O=C1C(c2ccccc2)Oc2c(Cl)cccc2N1O (stereo not drawn) | Active
O=C1C(c2ccccc2)Oc2ccc(Cl)cc2N1O (stereo not drawn) | Active
O=C1C(c2ccccc2)Oc2ccc(F)cc2N1O (stereo not drawn) | Active
CCC1Oc2ccc(Cl)cc2N(O)C1=O [6-Cl-2-Et-D-DIBOA] | Active
CCCON1C(=O)COc2ccc(Cl)cc21 [6-Cl-4-Pr-D-DIBOA] | Active
CCCCC(=O)ON1C(=O)COc2ccc(Cl)cc21 [6-Cl-4-Val-D-DIBOA] | Active
CCC1Oc2ccc(F)cc2N(O)C1=O [6-F-2-Et-D-DIBOA] | Active

Same assay, conditions: 168 h

Compound | IC50 [nM]
CCC1Oc2ccc(Cl)cc2N(O)C1=O [6-Cl-2-Et-D-DIBOA] | 1600
CCCON1C(=O)COc2ccc(Cl)cc21 [6-Cl-4-Pr-D-DIBOA] | 200
CCCCC(=O)ON1C(=O)COc2ccc(Cl)cc21 [6-Cl-4-Val-D-DIBOA] | 200
CCC1Oc2ccc(F)cc2N(O)C1=O [6-F-2-Et-D-DIBOA] | 1300

System: Lactuca sativa
Assay: Phytotoxicity against Lactuca sativa (lettuce) assessed as growth inhibition of root length at 5 uM measured 5 days post treatment
Assay type: functional
Settings: 120 h, read-out: GI
In short: as §2

Compound | inhibition of growth at 5 µM [%]
CCCON1C(=O)COc2ccc(Cl)cc21 [6-Cl-4-Pr-D-DIBOA] | 50
CCCCC(=O)ON1C(=O)COc2ccc(Cl)cc21 [6-Cl-4-Val-D-DIBOA] | 50

System: Lactuca sativa
Assay: Phytotoxicity against Lactuca sativa (lettuce) assessed as growth inhibition of root length at 1 to 5 uM measured 5 days post treatment
Assay type: functional, organism-based
Settings: not given
In short: as §2

Compound | growth inhibition (GI)
CCCON1C(=O)COc2ccc(Cl)cc21 [6-Cl-4-Pr-D-DIBOA] | Active
CCCCC(=O)ON1C(=O)COc2ccc(Cl)cc21 [6-Cl-4-Val-D-DIBOA] | Active

System: Solanum lycopersicum
Assay: Phytotoxicity against Solanum lycopersicum (tomato) assessed as growth inhibition of root length at 1 uM measured 5 days post treatment
Assay type: functional
Settings: 120 h, read-out: GI
In short: as §2

Compound | inhibition of growth at 1 µM [%]
CCCON1C(=O)COc2ccc(Cl)cc21 [6-Cl-4-Pr-D-DIBOA] | 50
CCCCC(=O)ON1C(=O)COc2ccc(Cl)cc21 [6-Cl-4-Val-D-DIBOA] | 50

System: Allium cepa
Assay: Phytotoxicity against Allium cepa (onion) assessed as growth inhibition of root length at 1 uM measured 7 days post treatment
Assay type: functional
Settings: 168 h, read-out: GI

Compound | inhibition of growth at 1 µM [%]
CCC1Oc2ccc(Cl)cc2N(O)C1=O [6-Cl-2-Et-D-DIBOA] | 60
CCCON1C(=O)COc2ccc(Cl)cc21 [6-Cl-4-Pr-D-DIBOA] | 50
CCCCC(=O)ON1C(=O)COc2ccc(Cl)cc21 [6-Cl-4-Val-D-DIBOA] | 90
CCC1Oc2ccc(F)cc2N(O)C1=O [6-F-2-Et-D-DIBOA] | 50

Source: ChEMBL document CHEMBL3046968, “Combined strategy for phytotoxicity enhancement of benzoxazinones” (J Agric Food Chem, 2010)
